Screening data: PubChem BioAssay, several laboratories
HNF4A DNA FP: change in binding of human HNF4 alpha to DNA; P41235; HNF4a-FITC DNA binding, fluorescence polarization, 1 h; activity change, % at 10 µM; hit rate 0.3% among 360,000; AID 1224865; in the data active = activity change above about 30%, passing the limit was not always enough
CSN inh: blocks human CSN-mediated cullin deneddylation | Q92905 | Purified CSN, SCF-Nedd8-OG deneddylation, fluorescence polarization | inhibition, % at 12.5 µM | hit rate 0.38% among 360,000;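 active = pattern-corrected inhibition above about 35%, with an unprinted fluorescence ratio check between 0.5 and 1.5, limit read from the data, passing the limit was not always enough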;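 note: 0% = enzyme with substrate and 100% = substrate without enzyme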
Target sequence (Q92905 whole entry, looked up, one chain of several): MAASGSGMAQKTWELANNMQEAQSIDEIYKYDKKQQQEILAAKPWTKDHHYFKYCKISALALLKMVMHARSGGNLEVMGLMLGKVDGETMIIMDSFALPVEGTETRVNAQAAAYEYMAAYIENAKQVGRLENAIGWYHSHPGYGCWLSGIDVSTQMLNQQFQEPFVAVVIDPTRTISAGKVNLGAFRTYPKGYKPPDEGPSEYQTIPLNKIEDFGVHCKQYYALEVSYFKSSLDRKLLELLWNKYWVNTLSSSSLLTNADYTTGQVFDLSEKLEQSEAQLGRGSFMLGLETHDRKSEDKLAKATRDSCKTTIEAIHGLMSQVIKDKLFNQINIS
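Material: human Csn5 produced in HEK293T cells; Input: enzyme 0.24 nM; Reagent: SCFSkp2-Nedd8OG substrate at 10 nM final; Dosing: 12.5 µM compound; Incubation: 90 min reaction at room temperature; Detection: fluorescence polarization of the substrate; Evaluation: % inhibition of substrate cleavage by Csn5; Control set: substrate-only high control, full reaction low control.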
IDE act: activators of human insulin-degrading enzyme in cells. HEK cells, FAbeta-B cleavage, fluorescence polarization; 0% vehicle, 100% cell-free pure enzyme wells. activation, % at 5.96 µM. hit rate 0.073% among 340,000. AID 493087;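 active = activation above the mean of all tested compounds plus 3 SD, set per screening campaign, cut at about 17% in these data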
IDE cell inh: cellular human IDE inhibition; hit rate 0.41% among 320,000; inhibition, % at 5.59 µM; P14735; AID 434962; HEK cells, FAbetaB cleavage, fluorescence polarization;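 active = percent inhibition above the average of all tested compounds plus 3 SD, set per screening campaign, cut at about 16% in these data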;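 note: IDE supplied by intact live HEK cells; FP after avidin binding of uncleaved biotin substrate so inhibition keeps polarization high; 0% = DMSO wells and 100% = 60 µM reference IDE inhibitor Ii1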
Rpn11 inh: blocks the human proteasome subunit Rpn11 | O00487 | human 26S proteasome, Ub4-pepOG fluorescence polarization; 20S core pre-blocked with epoxomicin | inhibition, % at 20 µM | hit rate 0.59% among 360,000 | AID 588493;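 active = inhibition at 20 µM, scaled to each plate's controls, above about 33%, limit read from the data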
Target sequence (O00487 whole entry, looked up): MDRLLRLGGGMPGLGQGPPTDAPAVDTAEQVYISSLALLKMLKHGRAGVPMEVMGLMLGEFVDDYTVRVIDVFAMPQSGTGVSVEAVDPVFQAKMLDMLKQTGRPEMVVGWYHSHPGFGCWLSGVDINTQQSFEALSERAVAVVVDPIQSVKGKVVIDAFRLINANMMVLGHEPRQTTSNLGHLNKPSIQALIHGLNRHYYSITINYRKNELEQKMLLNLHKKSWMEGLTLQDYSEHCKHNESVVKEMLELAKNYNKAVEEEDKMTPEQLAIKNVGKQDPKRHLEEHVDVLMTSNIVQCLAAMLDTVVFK
TPT1 inhibitor: blocks Candida albicans tRNA 2'-phosphotransferase. recombinant caTPT1, FP RNA substrate dephosphorylation. inhibition, % at 5 µM. hit rate 0.81% among 300,000. AID 1962;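 active = inhibition above the mean of all tested compounds plus 3 SD, set per screening campaign, cut at about 24% in these data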;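 note: plate controls were DMSO alone for no effect and ferristatin control at 100 nM for full effect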
IDE inh confirm: confirmation of human insulin-degrading enzyme inhibitors in cells. hit rate 51% among 1,200. HEK cells, FAbetaB cleavage, fluorescence polarization. inhibition, % at 5.59 µM. shares compounds with IDE cell inh. AID 435028;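 active = mean inhibition across triplicate wells above the cutoff set by the earlier primary insulin-degrading enzyme screen, cut at about 16% in these data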;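 note: 0% = DMSO wells and 100% = 60 µM reference IDE inhibitor Ii1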
HEK293 tox: kills HEK cells in IDE inhibitor counter-screen; shares compounds with IDE cell inh; HEK293 cytotoxicity, ATP luminescence; inhibition, % at 5.59 µM; hit rate 28% among 1,200; AID 449730; in the data active = inhibition above about 22%;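 note: 0% = vehicle wells and 100% = reference cytotoxic drug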
* = called active by the depositor; . = no result shown. Rows were chosen to be rich in hits. Some 1.7% of all compounds tested hit in one or more screens of this group.

SMILES | HNF4A DNA FP | CSN inh | IDE act | IDE cell inh | Rpn11 inh | TPT1 inhibitor | IDE inh confirm | HEK293 tox
O=C(c1ccc(Br)c(S(=O)(=O)N2CCOCC2)c1)N1CCN(C/C=C/c2ccccc2)CC1 | 2.9 | -1.9 | -0.8 | . | -0.5 | . | . | .
Nc1ccc(-c2c3ccc(=O)cc-3oc3cc(O)ccc23)c(C(=O)O)c1 | -97.1 | -70.8 | -12.8 | 49.2* | -74.8 | . | 28.4* | 3.6
CC1CN(S(=O)(=O)c2ccc(C(=O)Nc3nccs3)cc2)CC(C)O1 (stereo not given) | -15.9 | -0.9 | 5.1 | 3.3 | -6.4 | 1.0 | . | .
Cc1ccc(N(CC(=O)N/N=C/c2cccc(Br)c2)S(C)(=O)=O)cc1 | -1.6 | -15.3 | -16.2 | 27.2* | 5.6 | 0.9 | 17.0* | 5.5
C=CCOC(=O)Nc1nc(CCNC(=O)OCc2ccccc2)c(C(=O)O)s1 | 3.4 | -1.2 | . | . | . | . | . | .
O=C(C1CCCCC1)N1C[C@@H](O)[C@H](n2cc(-c3ccc(F)cc3)nn2)C[C@@H]1c1ccc(Cl)cc1 | 1.3 | -1.5 | . | . | -1.8 | . | . | .
Cc1cccc(N2CCN(C(=O)Cn3sc4nc(C)cc(C)c4c3=O)CC2C)c1 (stereo not given) | 5.1 | 7.0 | -73.4 | 41.1* | 4.1 | 24.9* | 12.4 | 76.5*
COc1ccc(N=Nc2[nH]c3ccc(C)cc3c2O)cc1 | -0.9 | 1.6 | 2.8 | 3.6 | 3.1 | -0.3 | . | .
CCOC1=C2[C@@H](CN(S(=O)(=O)c3ccc(C)cc3)[C@H]2c2ccc(CC)cc2)[C@H]2C(=O)N(C)C(=O)[C@H]2C1 | -2.4 | -1.3 | . | . | 2.2 | . | . | .
COc1cc(Cl)ccc1OC1(C)CCN(Cc2ccc3ccccc3c2)C1 (stereo not given) | 4.5 | -2.4 | . | . | -21.1 | . | . | .
CCOC(=O)c1sc(Nc2nc3c(OC)cccc3s2)nc1C | -1.5 | -0.5 | -7.4 | 17.0* | 11.2 | -4.8 | 6.6 | 12.0
O=c1c(Cl)c(NCc2ccccc2Cl)cnn1C12CC3CC(CC(C3)C1)C2 | -1.8 | 0.4 | -30.2 | 34.2* | 2.5 | -2.4 | 18.7* | 40.1*
Cc1cccc(-c2nnn3c2nc(NCCc2ccc(S(N)(=O)=O)cc2)c2ccccc23)c1 | -11.1 | 23.4 | 4.0 | 1.6 | 11.3 | 0.5 | . | .
CN1/C(=C\C(=S)NC(=O)c2ccc([N+](=O)[O-])cc2)C(C)(C)c2ccccc21 | 2.9 | 3.1 | -1.3 | -0.2 | 15.5 | 0.1 | . | .
O=C1/C(=C/c2ccccc2)Oc2cc(OC(=O)N3CCOCC3)ccc21 | -1.8 | -1.8 | -2.8 | -0.4 | 2.6 | 1.0 | . | .
Cc1cccc(C)c1-n1c(C)nn(-c2ncc(C(F)(F)F)cc2Cl)c1=O | 2.5 | -7.1 | -3.5 | 6.4 | 7.8 | -4.8 | . | .
O=C(COc1ccc2c3c(c(=O)oc2c1)CCC3)N1CCCC1 | -1.8 | -1.6 | 6.7 | 0.1 | -2.5 | -0.8 | . | .
CCCCC(=O)N1CCN(c2nc3ccc(Br)cc3s2)CC1 | -0.1 | 4.4 | -22.3 | 24.8* | 1.7 | -2.6 | 8.5 | 41.9*
CCOc1ccc(N2C(=O)S/C(=C\c3cc(OC)c(OC)c(OC)c3)C2=O)cc1 | -2.1 | -4.4 | . | 1.4 | -5.8 | 0.7 | . | .
COc1ccc(C(C)=O)cc1Cn1c(C)c(C(=O)NC2CC2)sc1=O | 0.1 | -0.3 | . | . | 1.1 | . | . | .
CCOC(=O)/C=c1\s/c(=C\c2ccc3c(c2)OCCO3)c(=O)n1CC(=O)NCC1CCCO1 (stereo not given) | 8.9 | 7.6 | 1.4 | -8.4 | 25.9 | 21.6 | . | .
CC1(C)OC(=O)C2=C(C[C@@H](C3CC3)O[C@@H]2C2CC2)O1 | -2.6 | -5.8 | . | . | . | . | . | .
CCCC(=O)N1CCN(c2nc3ccc(CC)cc3s2)CC1 | 1.2 | -2.3 | -9.8 | 19.4* | 1.1 | -0.2 | 10.5 | 20.6
CCCCCCN1CCN(C2CN(Cc3cn(Cc4ccccc4)nn3)S(=O)(=O)C2)CC1 (stereo not given) | 4.3 | 1.2 | . | . | . | . | . | .
O=C(COc1ccc(/C=N/NC(=O)c2ccncc2)cc1)Nc1ccc([N+](=O)[O-])cc1 | 2.7 | -2.6 | 5.0 | -0.5 | 30.8 | -0.8 | . | .
SMILES | HNF4A DNA FP | CSN inh | IDE act | IDE cell inh | Rpn11 inh | TPT1 inhibitor | IDE inh confirm | HEK293 tox
CCOc1cc(/C=C2\SC(=S)N(NS(=O)(=O)c3ccccc3)C2=O)ccc1O | 15.3 | 33.1 | -36.3 | 39.2* | . | 13.1 | 109.4* | 3.2
Nc1c(C(=O)NCCc2ccccc2)sc2nc(N3CCOCC3)c3c(c12)CCCC3 | -0.1 | -0.8 | -18.4 | 17.2* | -0.3 | 2.9 | 0.1 | 28.5*
CCOc1ccc(Cl)cc1/C=N/NC(=O)CNC(=O)c1ccccc1 | -0.8 | -1.1 | -6.3 | 26.2* | -3.9 | -4.6 | 5.7 | 15.0
Cc1csc2c(N3CCN(C(=O)Nc4ccc(Cl)c(Cl)c4)CC3)ncnc12 | 3.2 | 0.7 | -20.6 | 21.2* | 4.0 | -1.5 | 8.9 | 9.4
CC[n+]1c(C)sc2c3ccsc3ccc21 | 1.4 | 0.1 | -21.2 | 42.0* | 12.3 | 5.8 | 9.6 | 2.2
Cc1nn(Cc2c(F)c(F)c(F)c(F)c2F)c(C)c1NC(=O)c1ccc(COc2ccc(Cl)cc2Cl)o1 | 0.4 | -11.8 | -9.6 | 18.5* | 5.5 | -0.9 | 6.9 | 34.0*
Cc1cc(Br)c(Oc2cc(NN3CCCCC3)c([N+](=O)[O-])cc2[N+](=O)[O-])c(Br)c1 | 3.4 | 0.8 | 1.1 | . | 1.5 | . | . | .
NC(=O)c1ccc(NC(=O)COC(=O)CCC2CCCC2)cc1 | -3.5 | -0.9 | . | . | 0.2 | . | . | .
CN(C)c1ccc(/C=C(\C#N)C(=O)NCc2ccco2)cc1 | . | . | . | 21.9* | . | 42.5* | 13.8 | 17.8
COc1ccc(C(=O)CSc2n[nH]c(=O)n2Cc2ccco2)cc1 | 2.9 | -3.1 | 3.2 | 17.7* | 0.2 | 0.6 | 9.7 | 11.8
COc1ccc([C@@H]2C[C@H]3CN(c4ccccc4)C(=O)[C@]34CCCN24)c(OC)c1OC | 8.6 | 5.2 | -12.6 | 21.8* | 19.2 | 6.4 | 7.7 | 13.7
CCc1nc(N)c(C#N)c(-c2ccc(F)cc2)c1C | -2.7 | -2.0 | 7.6 | 6.8 | 5.9 | -5.1 | . | .
O=C(COc1ccc(Cl)cc1Cl)NC(=S)Nc1ccccc1C(=O)O | . | . | . | 3.5 | . | -4.0 | . | .
CC(=O)Oc1ccc(/C=C2/Oc3ccccc3C2=O)cc1 | 18.3 | 2.5 | -47.4 | 27.5* | 17.9 | 7.3 | 65.6* | 20.8
CCCCN(C=O)c1c(CC)nc2c(OCc3cccc(Cl)c3)cccn12 | -4.4 | -2.6 | . | . | -2.2 | . | . | .
Cc1ccc(SC/C(O)=C(\C#N)c2nc3ccccc3s2)cc1 | 0.1 | -0.3 | 5.9 | 6.9 | 3.5 | 1.6 | . | .
COc1ccc(/C=C2\Oc3cc(OCC(=O)N4CCC[C@H]4C(=O)O)ccc3C2=O)c(OC)c1OC | 2.0 | 1.4 | 5.3 | 3.3 | 3.5 | -1.8 | . | .
COc1ccccc1CCNC(=O)C1CC(=O)N(c2ccccc2F)C1 (stereo not given) | 2.2 | -5.7 | . | . | -3.9 | . | . | .
C=CCC1=C/C(=C\c2c(N)n3nc(CC(=O)N4CCCC4)sc3nc2=O)C=C(OC)C1=O | 16.1 | 33.9 | -115.6 | 26.0* | . | 20.3 | 25.9* | 7.3
O=C(CCN1C(=O)/C(=C\c2ccccc2)SC1=S)N1CCCCC1 | -0.3 | 1.2 | 4.0 | -1.4 | 16.8 | 2.2 | . | .
